# Source: PubChem BioAssay
# RAD54 inh – inhibitors of human RAD54 branch migration, primary screen, biochemical, fluorescence, single point; RAD54 Holliday junction branch migration, FAM/BHQ fluorescence; inhibition, % at 10.4 µM; 360,000 tested, 0.14% active; AID 602329, 2012;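 active = mean normalized replicate activity at least 40 and at least half of replicates scoring 40 or more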;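 note: 0% = median of neutral control wells and 100% = median of positive control wells; inhibitors cause a drop in the FAM fluorescence signal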
# SR-BI DiI-HDL act – activators of SR-BI mediated DiI-HDL uptake, primary screen, ldlA[mSR-BI] CHO cells, DiI fluorescence; activation, % at 12.5 µM; 3 h; 100 = double the neutral-control signal; 320,000 tested, 0.096% active;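 active = mean replicate activation of at least 60% and every replicate at or above 60%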;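 note: 0% = median plate neutral-control signal and 100% = twice that signal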
#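 material = CHO ldlA[mSR-BI] cells | medium = Ham's F12 with 0.5% BSA, HEPES 25 mM, pH 7.4 | reagent = fluorescent DiI-HDL, 10 µg/mL final | compound dosing = single-point compound dose | incubation = 3 h, 37 °C | measured by = bottom-read fluorescence, 550/595 nm | measure = HDL uptake via cellular fluorescence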
# SR-BI DiI inh – inhibitors of SR-BI mediated HDL lipid uptake, primary screen, ldlA[mSR-BI] cells, fluorescence, single point. Scavenger receptor class B member 1 (Mus musculus), Q61009. ldlA[mSR-BI] CHO cells, DiI-HDL uptake fluorescence, 3 h. inhibition, % at 12.5 µM. 320,000 tested, 0.96% active;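 active = mean replicate inhibition of at least 70% and a set share of replicates each scoring 70 or more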;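 note: 0% = median of neutral control wells and 100% = median of positive control wells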
# Target sequence (Q61009 whole entry, looked up): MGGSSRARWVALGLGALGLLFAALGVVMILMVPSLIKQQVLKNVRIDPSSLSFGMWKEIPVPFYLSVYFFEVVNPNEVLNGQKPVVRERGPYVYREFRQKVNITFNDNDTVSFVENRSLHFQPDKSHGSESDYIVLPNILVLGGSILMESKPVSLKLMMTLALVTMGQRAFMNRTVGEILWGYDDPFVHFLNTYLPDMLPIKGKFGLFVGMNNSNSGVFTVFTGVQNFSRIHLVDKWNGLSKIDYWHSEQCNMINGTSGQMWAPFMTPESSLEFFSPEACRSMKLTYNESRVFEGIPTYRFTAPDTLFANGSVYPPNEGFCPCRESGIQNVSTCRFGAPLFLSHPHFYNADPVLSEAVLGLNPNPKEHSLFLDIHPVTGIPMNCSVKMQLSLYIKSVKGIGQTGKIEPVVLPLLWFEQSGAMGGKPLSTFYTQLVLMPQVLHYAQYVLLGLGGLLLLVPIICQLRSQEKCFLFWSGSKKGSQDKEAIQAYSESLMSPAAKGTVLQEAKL
# PvdQ inh – P. aeruginosa PvdQ acylase inhibitors, primary screen, biochemical, fluorescence, plate reader and imaging, single point | 340,000 tested, 0.063% active | inhibition, % at 10 µM | AID 488965, 2010 | purified PvdQ acylase; in the data active = inhibition above about 30%, passing the limit was not always enough;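 note: 0% = vehicle neutral wells and 100% = reference inhibitor wells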
# S100A4 MyoIIA – inhibitors of S100A4-myosin IIA peptide binding, primary screen, biochemical, fluorescence polarization, TAMRA-MyoIIA peptide. Protein S100-A4 (Homo sapiens), P26447. inhibition, % at 10.7 µM. 360,000 tested, 0.14% active;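 active = mean inhibition of at least 70% across replicates, with every replicate also reaching that level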
# Target sequence (P26447 whole entry, looked up): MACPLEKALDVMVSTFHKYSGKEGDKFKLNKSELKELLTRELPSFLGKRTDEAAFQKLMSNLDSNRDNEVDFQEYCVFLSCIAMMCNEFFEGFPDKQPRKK
#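 Test system: S100A4 monomer protein; Medium: HEPES pH 7.2 with CaCl2, KCl, NaCl, DTT, Triton; Probe or stimulus: TAMRA-labelled myosin IIA heavy-chain peptide probe, 5 nM; Doses: one dose per compound; Times: polarization read 5 min after assay mix addition, stable 5–60 min; Benchmarks: neutral control DMSO, positive control TFP.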
# dFosB act – activators of delta FosB homodimer, primary screen, biochemical, fluorescence polarization, TAMRA-CDK5 oligo, single point | Protein FosB (Mus musculus), P13346 | purified delta FosB; percent of positive-control signal above neutral wells | activation, % at 25 µM | 340,000 tested, 0.99% active;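 active = mean activation above about 17%, with every replicate also reaching it, limit read from the data, passing the limit was not always enough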
# * marks the source's active call; other numbers are inactive results; ? = inconclusive; . = no result shown. A selection: hits, their analogues and other compounds. The true share with any hit is near 1.6%.
SMILES,RAD54 inh,SR-BI DiI-HDL act,SR-BI DiI inh,PvdQ inh,S100A4 MyoIIA,dFosB act
CN1CCN(c2ccc(NC(=O)c3ccc(-c4ccc(Br)cc4)o3)cc2)CC1,.,-39,39,9,21,41*
COc1ccc(NC(=O)Nc2ccc3c(c2)[C@H]2C[C@@H](CC(=O)NCc4ccccc4F)O[C@@H](CO)[C@H]2O3)cc1,-2,.,.,.,-5,.
CN(C)c1ccc(C(=O)OCC(=O)Nc2ccc(S(N)(=O)=O)cc2)cc1,9,27,-27,-11,-5,82*
CCNC(=O)c1cccc(NC(=O)c2cc(C3CC3)nc3c2cnn3C(C)C)c1,4,-75,75*,-7,-6,-22
COc1cccc(NC(=O)c2ccc3c(c2)CCN3S(C)(=O)=O)c1,-2,-71,71*,-7,-2,-3
COc1cccc(CNC(=O)C[C@@H]2C=C[C@H](NC(=O)C3CCOCC3)[C@@H](CO)O2)c1,-4,.,.,.,10,.
CCOc1nc(C)nc(NC(=O)NS(=O)(=O)c2ccccc2Cl)n1,11,61*,-61,-14,.,4
CCOc1cc(/C=C2/NC(=S)NC2=O)ccc1OCc1ccc([N+](=O)[O-])cc1,-3,-73,73*,-2,.,2
O=[N+]([O-])c1ccc(NC(=S)N2CCN(c3ccccc3)CC2)cc1,4,75*,-75,17,.,7
COc1ccc(OC)c(-c2cc(C(=O)Nc3cc(C)n(Cc4ccc(Cl)cc4)n3)no2)c1,-3,-89,89*,-12,.,-7
C[C@@H]1CCCCO[C@@H](CN(C)Cc2ccncc2)[C@H](C)CN([C@@H](C)CO)C(=O)c2cc(NC(=O)c3ccccc3)ccc2O1,-5,.,.,.,-4,.
CCOC(=O)c1sc2nc(C)n(N)c(=O)c2c1C,.,8,-8,-15,-5,-13
COc1ccc2ccccc2c1/C=N/NC(=O)c1cccc([N+](=O)[O-])c1,0,-86,86*,-10,0,4
Cc1cc(C)c2c(N)c3cccc(C)c3nc2n1,.,-16,16,-12,-11,49*
Cc1cccc(Nc2nc(NCc3ccco3)c3ccccc3n2)c1,.,-24,24,-4,3,38*
Clc1ccc2c(N/N=C/c3ccccc3Br)ccnc2c1,0,-24,24,1,1,46*
C[C@@H]1CN([C@@H](C)CO)C(=O)Cc2cc(NC(=O)C3CC3)ccc2O[C@H]1CN(C)CC1CCCCC1,2,.,.,.,6,.
O=C(Nc1cccc(Cl)c1)N[C@@H]1CC[C@@H](CCNC(=O)C2CCCC2)O[C@H]1CO,-16,.,.,.,-2,.
COCC(=O)N1C[C@H]2[C@@H](c3ccccc31)[C@H](CO)N2C(=O)c1ccncc1,-1,.,.,.,2,.
CCC(=O)N1CC(=O)N2[C@H](CO)[C@H](c3ccc(C#CC4CCCC4)cc3)[C@H]2C1,.,.,.,.,136*,.
CC1=C(C(=O)OCC(Cl)(Cl)Cl)N2C(=O)C(NC(=O)Cc3ccccc3)C2SC1 (centres undefined),-6,-78,78*,10,-21,-14
Cc1cc(NC(=O)Nc2ccc(F)c(Cl)c2)no1,4,-5,5,44*,.,0
C[C@H](CO)N1C[C@H](C)[C@H](CN(C)C(=O)Nc2ccc(F)cc2)OCCCC[C@H](C)Oc2ccc(NS(=O)(=O)c3ccc(F)cc3)cc2C1=O,4,.,.,.,.,.
CCNc1sc(C(=O)c2cccs2)c(N)c1-c1nc2ccccc2s1,8,-97,98*,-4,.,-16
O=C(CCN1CCCCC1)NCC[C@H]1CC[C@H](NC(=O)Nc2ccc(F)cc2)[C@H](CO)O1,11,.,.,.,1,.
SMILES,RAD54 inh,SR-BI DiI-HDL act,SR-BI DiI inh,PvdQ inh,S100A4 MyoIIA,dFosB act
COC(=O)c1cccc(NC(=O)Nc2ccc(Cl)cc2)c1,-7,-11,11,-12,-6,-12
O=C(CN1CCN(c2ccc(O)cc2)CC1)Nc1ccc2c(c1)OCCCO2,6,-75,75*,-17,-6,-5
CCCCN(C)CC(O)Cn1cc(/C=C/C(=O)c2ccc(C)cc2)c2ccccc21 (centres undefined),10,-29,29,-5,3,26*
Cc1ccc(S(=O)(=O)N(C)C[C@H]2OCCCC[C@H](C)Oc3ccc(NS(C)(=O)=O)cc3C(=O)N([C@H](C)CO)C[C@@H]2C)cc1,6,.,.,.,17,.
N#C/C(=C/c1ccc(N2CCOCC2)o1)c1ccc(Cl)cc1,.,-85,85*,1,.,-3
C[C@H](O)C#Cc1ccc2c(c1)O[C@H](CN(C)C(=O)Cc1ccccn1)[C@@H](C)CN([C@@H](C)CO)S2(=O)=O,-5,.,.,.,0,.
COc1ccc(COc2cc(-c3cccc(OC)c3)nc3ccc(NC(=O)c4ccccc4)cc23)cc1,0,-72,?,4,4,?
CCOC(=O)c1c(NC(=O)C2=C(C)NC(=S)NC2c2ccc(C)cc2)sc(C)c1C (centres undefined),3,-72,72*,-3,-10,-14
CN(C)CCCNC(=O)C[C@H]1CC[C@H](NS(=O)(=O)c2ccc(F)cc2)[C@@H](CO)O1,2,.,.,.,0,.
Cc1ccc([N+](=O)[O-])cc1N=Nc1c(-c2ccc([N+](=O)[O-])cc2)[nH]n(C(N)=S)c1=O,0,-80,80*,8,.,-5
CCN1/C(=C/c2cc[n+](CCCS(=O)(=O)[O-])c3ccccc23)Sc2ccccc21,.,11,-11,-4,-17,-7
COc1cc(NC(C)=O)ccc1-c1cc2ccccc2oc1=O,.,-24,24,-6,5,-10
CC1=C(/C=C/C(C)=C/C=C/C(C)=C/C(=O)Nc2ccc(O)cc2)C(C)(C)CCC1,-1,-98,98*,9,10,-12
COc1ccc(NC(=O)c2sc3nc(-c4cccnc4)ccc3c2N)cc1,-7,-72,?,-9,-11,-14
COc1ccccc1CN1C[C@H](C)[C@H](OC)CN(C)C(=O)c2ccc(NC(C)=O)cc2OC[C@H]1C,-14,.,.,.,-20,.
CN1C(=O)c2cc(NC(=O)Cc3ccccc3)ccc2OC[C@H]2O[C@@H](CC(=O)NCc3ccc(Cl)cc3)CC[C@H]21,-2,.,.,.,.,.
O=C(Cc1ccccn1)N1CC(=O)N2[C@@H](CO)[C@H](c3ccc(C#CC4CCCC4)cc3)[C@@H]2C1,.,.,.,.,-12,.
C[C@@H]1CN([C@@H](C)CO)C(=O)c2cc(C#C[C@@H](C)O)cnc2O[C@@H]1CN(C)Cc1ccc(-c2ccccc2)cc1,-2,.,.,.,21,.
